Assay results taken from ChEMBL document CHEMBL1131570, “2,5-bis[4-(N-alkylamidino)phenyl]furans as anti-Pneumocystis carinii agents” (J Med Chem, 1998).

Tests used:
[1] = Toxicity at a dose of 10.6 umol/kg/day against Pneumocystis carinii in rats; conditions: rat, in vivo
Rattus norvegicus [2] = assay: The cysts/g of lung (% of control ) is calculated at a dose of 10.6 umol/kg/day against Pneumocystis carinii in rats; format: functional
How it was run: (§1)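 Rat *P. carinii* pneumonia model: furan dications given intravenously; lung cysts counted per g of lung tissue and expressed relative to pooled saline-treated control rats.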

[3] = Toxicity at a dose of 1.9 umol/kg day against Pneumocystis carinii in rats; conditions: rat, in vivo
Rattus norvegicus [4] = assay: The cysts/g of lung (% of control ) is calculated at a dose of 0.2 umol/kg day against Pneumocystis carinii in rats; format: functional; how it was run: as §1
[5] = Toxicity at a dose of 0.9 umol/kg day against Pneumocystis carinii in rats; conditions: rat, in vivo
Rattus norvegicus [6] = assay: The cysts/g of lung (% of control ) is calculated at a dose of 0.9 umol/kg day against Pneumocystis carinii in rats; format: functional; how it was run: as §1
Rattus norvegicus [7] = assay: The cysts/g of lung (% of control ) is calculated at a dose of 9.4 umol/kg day against Pneumocystis carinii in rats; format: functional; how it was run: as §1
Rattus norvegicus [8] = assay: The cysts/g of lung (% of control ) is calculated at a dose of 1.9 umol/kg day against Pneumocystis carinii in rats; format: functional; how it was run: as §1
[9] = Toxicity at a dose of 0.2 umol/kg day against Pneumocystis carinii in rats; conditions: rat, in vivo
[10] = Toxicity at a dose of 10.4 umol/kg/day against Pneumocystis carinii in rats; conditions: rat, in vivo
Rattus norvegicus [11] = assay: The cysts/g of lung (% of control ) is calculated at a dose of 10.4 umol/kg/day against Pneumocystis carinii in rats; format: functional; how it was run: as §1
[12] = Toxicity at a dose of 0.2 umol/kg/day against Pneumocystis carinii in rats; conditions: rat, in vivo
Rattus norvegicus [13] = assay: The cysts/g of lung (% of control ) is calculated at a dose of 0.2 umol/kg/day against Pneumocystis carinii in rats; format: functional; how it was run: as §1
Rattus norvegicus [14] = assay: The cysts/g of lung (% of control ) is calculated at a dose of 0.3 umol/kg /day against Pneumocystis carinii in rats; format: functional
How it was run: (§2)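 P. carinii-infected rats dosed intravenously with the furan dication. Cysts were counted per g of lung tissue and expressed as % of the mean count of pooled saline-treated controls (n = 142).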

Rattus norvegicus [15] = assay: The cysts/g of lung (% of control ) is calculated at a dose of 0.03 umol/kg /day against Pneumocystis carinii in rats; format: functional; how it was run: as §2
Rattus norvegicus [16] = assay: The cysts/g of lung (% of control ) is calculated at a dose of 2.7 umol/kg/day against Pneumocystis carinii in rats; format: functional; how it was run: as §2
[17] = Toxicity at a dose of 0.3 umol/kg/day against Pneumocystis carinii in rats; conditions: rat, in vivo
[18] = Toxicity at a dose of 0.03 umol/kg/day against Pneumocystis carinii in rats; conditions: rat, in vivo
[19] = Toxicity at a dose of 2.7 umol/kg/day against Pneumocystis carinii in rats; conditions: rat, in vivo
[20] = Toxicity at 10.4 a dose of umol/kg/day against Pneumocystis carinii in rats; conditions: rat, in vivo
Rattus norvegicus [21] = assay: The cysts/g of lung (% of control ) is calculated at a dose of 10 umol/kg/day against Pneumocystis carinii in rats; format: functional; how it was run: as §1
[22] = Toxicity at a dose of 10 umol/kg/day against Pneumocystis carinii in rats; conditions: rat, in vivo
Rattus norvegicus [23] = assay: The cysts/g of lung (% of control ) is calculated at a dose of 4.8 umol/kg/day against Pneumocystis carinii in rats; format: functional; how it was run: as §1
Rattus norvegicus [24] = assay: The cysts/g of lung (% of control ) is calculated at a dose of 0.5 umol/kg/day against Pneumocystis carinii in rats; format: functional; how it was run: as §1
[25] = Toxicity at a dose of 0.5 umol/kg/day against Pneumocystis carinii in rats; conditions: rat, in vivo
Rattus norvegicus [26] = assay: The cysts/g of lung (% of control ) is calculated at a dose of 10.8 umol/kg/day against Pneumocystis carinii in rats; format: functional; how it was run: as §1
[27] = Toxicity at a dose of 10.8 umol/kg/day against Pneumocystis carinii in rats; conditions: rat, in vivo
Rattus norvegicus [28] = assay: The cysts/g of lung (% of control ) is calculated at a dose of 22.0 umol/kg/day against Pneumocystis carinii in rats; format: functional; how it was run: as §1
Rattus norvegicus [29] = assay: The cysts/g of lung (% of control ) is calculated at a dose of 13.3 umol/kg/day against Pneumocystis carinii in rats; format: functional; how it was run: as §1
[30] = Toxicity at a dose of 22.0 umol/kg/day against Pneumocystis carinii in rats;; conditions: rat, in vivo
[31] = Toxicity at a dose of 13.3 umol/kg/day against Pneumocystis carinii in rats; conditions: rat, in vivo
[32] = Toxicity at a dose of 0.9 umol/kg/day against Pneumocystis carinii in rats; conditions: rat, in vivo
Rattus norvegicus [33] = assay: The cysts/g of lung (% of control ) is calculated at a dose of 9.1 umol/kg/day against Pneumocystis carinii in rats; format: functional; how it was run: as §1
Rattus norvegicus [34] = assay: The cysts/g of lung (% of control ) is calculated at a dose of 0.9 umol/kg/day against Pneumocystis carinii in rats; format: functional; how it was run: as §1
[35] = Toxicity at a dose of 9.1 umol/kg/day against Pneumocystis carinii in rats; conditions: rat, in vivo
[36] = Toxicity at a dose of 9.7 umol/kg/day against Pneumocystis carinii in rats;; conditions: rat, in vivo
Rattus norvegicus [37] = assay: The cysts/g of lung (% of control ) is calculated at a dose of 9.7 umol/kg/day against Pneumocystis carinii in rats; format: functional; how it was run: as §1
Rattus norvegicus [38] = assay: The cysts/g of lung (% of control ) is calculated at a dose of 0.2 umol/kg /day against Pneumocystis carinii in rats; format: functional; how it was run: as §1
Rattus norvegicus [39] = assay: The cysts/g of lung (% of control ) is calculated at a dose of 1.1 umol/kg/day against Pneumocystis carinii in rats; format: functional; how it was run: as §1
Rattus norvegicus [40] = assay: The cysts/g of lung (% of control ) is calculated at a dose of 2.2 umol/kg/day against Pneumocystis carinii in rats; format: functional; how it was run: as §1
[41] = Toxicity at a dose of 2.2 umol/kg /day against Pneumocystis carinii in rats; conditions: rat, in vivo
[42] = Toxicity at a dose of 1.1 umol/kg / day against Pneumocystis carinii in rats; conditions: rat, in vivo
Rattus norvegicus [43] = assay: The cysts/g of lung (% of control ) is calculated at a dose of 9.9 umol/kg/day against Pneumocystis carinii in rats; format: functional; how it was run: as §1
Rattus norvegicus [44] = assay: The cysts/g of lung (% of control ) is calculated at a dose of 1.0 umol/kg/day against Pneumocystis carinii in rats; format: functional; how it was run: as §1
[45] = Toxicity at a dose of 1.0 umol/kg/day against Pneumocystis carinii in rats; conditions: rat, in vivo

Compound: N=C(NCC1CCCCC1)c1ccc(-c2ccc(-c3ccc(C(=N)NCC4CCCCC4)cc3)o2)cc1
- Toxicity [1]: 0
- Control (Rattus norvegicus [2]): 43.9%

Compound: N=C(NC1CCCC1)c1ccc(-c2ccc(-c3ccc(C(=N)NC4CCCC4)cc3)o2)cc1
- Toxicity [3]: 0
- Control (Rattus norvegicus [4]): 93.5%
- Toxicity [5]: 0
- Control (Rattus norvegicus [6]): 0.11%
- Control (Rattus norvegicus [7]): 0.03%
- Control (Rattus norvegicus [8]): 0.08%
- Toxicity [9]: 0

Compound: N=C(NCCO)c1ccc(-c2ccc(-c3ccc(C(=N)NCCO)cc3)o2)cc1
- Toxicity [10]: 0
- Control (Rattus norvegicus [11]): 0.6%

Compound: C/N=C(\N)c1ccc(-c2ccc(-c3ccc(/C(N)=N/C)cc3)o2)cc1
- Toxicity [12]: 0
- Control (Rattus norvegicus [13]): 85.37%
- Control (Rattus norvegicus [2]): 0.16%

Compound: N=C(N)c1ccc(-c2ccc(-c3ccc(C(=N)N)cc3)o2)cc1 [FURAMIDINE]
- Control (Rattus norvegicus [14]): 5.38%
- Control (Rattus norvegicus [15]): 21.97%
- Control (Rattus norvegicus [16]): 5.65%
- Toxicity [17]: 0
- Toxicity [18]: 0
- Toxicity [19]: 0

Compound: CC/N=C(\N)c1ccc(-c2ccc(-c3ccc(/C(N)=N/CC)cc3)o2)cc1
- Control (Rattus norvegicus [11]): 0.05%
- Toxicity [20]: 0

Compound: CC(C)CNC(=N)c1ccc(-c2ccc(-c3ccc(C(=N)NCC(C)C)cc3)o2)cc1
- Control (Rattus norvegicus [21]): 2.2%
- Toxicity [22]: 0

Compound: CCC(CC)NC(=N)c1ccc(-c2ccc(-c3ccc(C(=N)NC(CC)CC)cc3)o2)cc1
- Control (Rattus norvegicus [23]): 24.43%

Compound: CCCNC(=N)c1ccc(-c2ccc(-c3ccc(C(=N)NCCC)cc3)o2)cc1
- Toxicity [12]: 0
- Toxicity [1]: 0
- Control (Rattus norvegicus [13]): 107.83%
- Control (Rattus norvegicus [2]): 0.08%

Compound: N=C(NCC1CC1)c1ccc(-c2ccc(-c3ccc(C(=N)NCC4CC4)cc3)o2)cc1
- Control (Rattus norvegicus [24]): 3.25%
- Toxicity [25]: 0
- Control (Rattus norvegicus [26]): 0.24%
- Toxicity [27]: 0

Compound: N=C(N)c1ccc(OCCCCCOc2ccc(C(=N)N)cc2)cc1 [PENTAMIDINE]
- Control (Rattus norvegicus [28]): 1.46%
- Control (Rattus norvegicus [29]): 0.61%
- Toxicity [30]: Local toxicity
- Toxicity [31]: 0

Compound: N=C(NC1CCCCC1)c1ccc(-c2ccc(-c3ccc(C(=N)NC4CCCCC4)cc3)o2)cc1
- Toxicity [32]: 0
- Control (Rattus norvegicus [33]): 0.02%
- Control (Rattus norvegicus [34]): 26.28%
- Toxicity [35]: 0

Compound: CC(C)CC/N=C(\N)c1ccc(-c2ccc(-c3ccc(/C(N)=N/CCC(C)C)cc3)o2)cc1
- Toxicity [36]: 0
- Control (Rattus norvegicus [37]): 2.38%

Compound: CC(C)NC(=N)c1ccc(-c2ccc(-c3ccc(C(=N)NC(C)C)cc3)o2)cc1
- Control (Rattus norvegicus [38]): 169%
- Control (Rattus norvegicus [39]): 11.73%
- Toxicity [12]: 0
- Control (Rattus norvegicus [40]): 8.41%
- Toxicity [41]: 0
- Control (Rattus norvegicus [26]): 0.2%
- Toxicity [27]: 0
- Toxicity [42]: 0

Compound: N=C(NC1CC1)c1ccc(-c2ccc(-c3ccc(C(=N)NC4CC4)cc3)o2)cc1
- Toxicity [12]: 0
- Control (Rattus norvegicus [26]): 0.03%
- Control (Rattus norvegicus [13]): 129%

Compound: N=C(NC1CCC1)c1ccc(-c2ccc(-c3ccc(C(=N)NC4CCC4)cc3)o2)cc1
- Control (Rattus norvegicus [43]): 0.05%
- Control (Rattus norvegicus [44]): 0.67%
- Toxicity [45]: 0
